Results as given in ChEMBL document CHEMBL4393721 (Eur J Med Chem, 2019).
Calls of active or inactive are those of the source. The calls are words filed in the database; no cut-off is given here.

Key:
[1] = biological target: T1, Nuclear receptor subfamily 4immunitygroup A member 1 (Homo sapiens, UniProt P22736); experiment: Binding affinity to recombinant human N-terminal His-tagged Nur77 LBD (367 to 598 residues) expressed in Escherichia coli BL21(DE3) incubated for 30 secs by fluorescence quenching assay
HepG2 [2] = experiment: Antiinflammatory activity in human HepG2 cells assessed as inhibition of TNFalpha-induced IkappaBalpha degradation at 2 uM pretreated for 1 hr followed by TNFalpha addition and measured after 30 mins by Western blot analysis; type: functional, cell-based
How it was run: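 HepG2 cells grown in DMEM with 10% FBS were exposed to compound for 1 hr and to TNFα (20 ng/mL) for 30 min. Lysates were run on 10% SDS-PAGE and immunoblotted for IκBα with ECL detection. Band grey values were quantified by densitometry. Data are mean ± SEM of three independent experiments.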

[3] = biological target: T1, Nuclear receptor subfamily 4immunitygroup A member 1; experiment: Binding affinity to GFP-Nur77 (unknown origin) expressed in human HepG2 cells cotransfected with mCherry-p62/SQSTM1 assessed as co-localization with p62/SQSTM1 in cytoplasm in presence of TNFalpha by DAPI staining based confocal microscopic analysis; type: cell-based
How it was run: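 HepG2 cells were transfected with GFP-Nur77 and mCherry-p62/SQSTM1, then treated with TNFα plus compound. Cells were fixed in paraformaldehyde, with nuclei counterstained by DAPI (1:10000). Nur77–p62 colocalization was imaged by fluorescence or LSM-510 confocal microscopy.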

HepG2 [4] = experiment: Induction of apoptosis in TNFalpha-treated human HepG2 cells assessed as non-viable apoptotic cells at 2 uM incubated for 10 hrs by FITC Annexin V and propidium iodide staining based flow cytometric analysis (reference value: 6.65%); type: cell-based; settings: hepg2, 10 h
How it was run: (§1)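 HepG2 cells grown in DMEM with 10% FBS were treated for 10 hr with compound (2 μM) plus TNFα (20 ng/mL). Cells were collected in binding buffer, stained with FITC-Annexin V and propidium iodide at room temperature, and analysed by flow cytometry. Quadrants as labelled: UL necrotic, UR viable apoptotic, LR non-viable apoptotic, LL normal.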

HepG2 [5] = experiment: Induction of apoptosis in TNFalpha-treated human HepG2 cells assessed as necrotic cells at 2 uM incubated for 10 hrs by FITC Annexin V and propidium iodide staining based flow cytometric analysis (reference value: 1.29%); type: cell-based; settings: hepg2, 10 h; how it was run: as §1
HepG2 [6] = experiment: Induction of apoptosis in TNFalpha-treated human HepG2 cells assessed as PARP cleavage at 2 uM incubated for 10 hrs by Western blot analysis; type: cell-based; settings: hepg2, 10 h
[7] = biological target: T1, Nuclear receptor subfamily 4immunitygroup A member 1; experiment: Binding affinity to Myc-Nur77 (unknown origin) expressed in human HepG2 cells co-transfected with Flag tagged TRAF2 assessed as effect on protein interaction with TRAF2 at 2 uM incubated for 1 hr in presence of TNFalpha by co-immunoprecipitation assay; type: cell-based
How it was run: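 HepG2 cells were transfected with Myc-Nur77 and Flag-TRAF2, then treated for 1 hr with compound (2 μM) plus TNFα (20 ng/mL). Lysis buffer was 10 mM Tris pH 7.4, 150 mM NaCl, 1% Triton X-100, 5 mM EDTA and protease inhibitors. Lysate was incubated with 1 μg antibody for 2 hr at 4 °C, pulled down with protein A/G sepharose, washed, and read by Western blot.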

[8] = Induction of apoptosis in TNFalpha-treated human HepG2 cells assessed as normal cells at 2 uM incubated for 10 hrs by FITC Annexin V and propidium iodide staining based flow cytometric analysis (reference value: 88.37%); type: cell-based; settings: read-out: Activity; how it was run: as §1
HepG2 [9] = experiment: Induction of apoptosis in TNFalpha-treated human HepG2 cells assessed as viable apoptotic cells at 2 uM incubated for 10 hrs by FITC Annexin V and propidium iodide staining based flow cytometric analysis (reference value: 3.69%); type: cell-based; settings: hepg2, 10 h; how it was run: as §1
[10] = Toxicity in zebrafish embryo AB assessed as induction of malformation at 0.5 to 1.25 uM incubated for 24 to 72 hrs; parameters: species or system Danio rerio; settings: in vivo
How it was run: (§2)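 Wild-type AB zebrafish embryos (20 per condition), collected within 0.5 h of spawning, were exposed from 2 hpf to 0.5, 1 or 1.25 µM compound in fish water, with 0.1% DMSO as control. Embryos were observed and imaged every 24 h. Mortality was scored at 24 and 72 hpf and malformation rate at 72 hpf.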

[11] = Toxicity in zebrafish embryo AB assessed as mortality at 0.5 uM incubated for 24 hrs; parameters: species or system Danio rerio; settings: in vivo; how it was run: as §2
[12] = Toxicity in zebrafish embryo AB assessed as mortality at 0.5 uM incubated for 72 hrs; parameters: species or system Danio rerio; settings: in vivo; how it was run: as §2
[13] = Toxicity in zebrafish embryo AB assessed as mortality at 0.125 uM incubated for 24 hrs; parameters: species or system Danio rerio; settings: in vivo
[14] = Toxicity in zebrafish embryo AB assessed as mortality at 0.5 uM incubated for 72 hrs relative to control; parameters: species or system Danio rerio; settings: in vivo, read-out: Activity; how it was run: as §2
[15] = Toxicity in zebrafish embryo AB assessed as mortality at 0.125 uM incubated for 24 hrs relative to control; parameters: species or system Danio rerio; settings: in vivo, read-out: Activity

T1 sequence (P22736 whole entry, the tested form may be a part): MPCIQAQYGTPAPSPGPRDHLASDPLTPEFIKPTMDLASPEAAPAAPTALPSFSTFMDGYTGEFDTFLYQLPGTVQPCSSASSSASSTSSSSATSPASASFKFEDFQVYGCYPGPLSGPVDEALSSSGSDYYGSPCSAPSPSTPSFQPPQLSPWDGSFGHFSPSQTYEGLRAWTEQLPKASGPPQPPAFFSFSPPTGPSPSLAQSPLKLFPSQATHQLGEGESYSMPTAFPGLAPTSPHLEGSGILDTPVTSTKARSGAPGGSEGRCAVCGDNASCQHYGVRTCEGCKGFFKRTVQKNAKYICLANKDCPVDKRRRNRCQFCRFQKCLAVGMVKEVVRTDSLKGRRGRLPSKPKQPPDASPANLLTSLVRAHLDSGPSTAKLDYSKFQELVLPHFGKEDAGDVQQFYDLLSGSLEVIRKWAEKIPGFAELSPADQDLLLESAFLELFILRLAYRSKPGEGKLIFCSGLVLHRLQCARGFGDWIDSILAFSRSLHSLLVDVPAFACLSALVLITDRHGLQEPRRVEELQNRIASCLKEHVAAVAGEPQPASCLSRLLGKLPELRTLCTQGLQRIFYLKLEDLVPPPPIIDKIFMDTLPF

With COc1c(O)cc2c(c1C)CC=C1[C@@]2(C)CC[C@@]2(C)[C@@H]3C[C@](C)(C(=O)O)CC[C@]3(C)CC[C@]12C the Kd [1] was “Not Active” and the inhibition (HepG2 [2]) was “inactive”.
In the case of CNC(=O)[C@]1(C)CC[C@]2(C)CC[C@]3(C)C4=CC=C5C(=CC(=O)C(O)=C5C)[C@]4(C)CC[C@@]3(C)[C@@H]2C1, the Kd ([1]; read-out: Kd) is reported as 800 nM and the inhibition (HepG2 [2]) is reported as “Active”.
In the case of CCOC1=C(C)C2=CC=C3[C@@](C)(CC[C@@]4(C)[C@@H]5C[C@](C)(C(=O)OC)CC[C@]5(C)CC[C@]34C)C2=CC1=O, the Kd ([1]; read-out: Kd) is reported as 4130 nM and the inhibition (HepG2 [2]) is reported as “inactive”.
With Cc1c(O)c(O)cc2c1[C@H](C[N+](=O)[O-])C=C1[C@@]2(C)CC[C@@]2(C)[C@@H]3C[C@](C)(C(=O)O)CC[C@]3(C)CC[C@]12C the Kd ([1]; read-out: Kd) was 5560 nM and the inhibition (HepG2 [2]) was “inactive”.
For CCNC(=O)[C@]1(C)CC[C@]2(C)CC[C@]3(C)C4=CC=C5C(=CC(=O)C(O)=C5C)[C@]4(C)CC[C@@]3(C)[C@@H]2C1, the Kd ([1]; read-out: Kd) was 830 nM, the Activity [3] was “Active” and the Activity (HepG2 [4]) was 24%. For the same compound, the Activity (HepG2 [5]) was 3.92%, the Activity (HepG2 [6]) was “Toxic” and the Activity [7] was “Active”. For the same compound, the inhibition (HepG2 [2]) was “Active”, the viability at 10 h, 2 µM [8] was 53.7% and the Activity (HepG2 [9]) was 18.35%.
In the case of COc1cc2c(c(C)c1OC)CC=C1[C@@]2(C)CC[C@@]2(C)[C@@H]3C[C@](C)(C(=O)O)CC[C@]3(C)CC[C@]12C, the Kd [1] is reported as “Not Active” and the inhibition (HepG2 [2]) is reported as “inactive”.
In the case of Cc1c(O)c(O)cc2c1[C@H](CN)C=C1[C@@]2(C)CC[C@@]2(C)[C@@H]3C[C@](C)(C(=O)O)CC[C@]3(C)CC[C@]12C, the Kd [1] is reported as “Not Active” and the inhibition (HepG2 [2]) is reported as “inactive”.
For CC1=C(O)C(=O)C=C2C1=CC=C1[C@@]2(C)CC[C@@]2(C)[C@@H]3C[C@](C)(C(=O)F)CC[C@]3(C)CC[C@]12C, the Kd ([1]; read-out: Kd) was 720 nM and the inhibition (HepG2 [2]) was “Active”.
For Cc1c(O)c(O)cc2c1C(=O)C=C1[C@@]2(C)CC[C@@]2(C)[C@@H]3C[C@](C)(C(=O)O)CC[C@]3(C)CC[C@]12C, the Kd ([1]; read-out: Kd) was 2690 nM and the inhibition (HepG2 [2]) was “inactive”.
With COC(=O)[C@]1(C)CC[C@]2(C)CC[C@]3(C)C4=CCc5c(cc(OC)c(O)c5C)[C@]4(C)CC[C@@]3(C)[C@@H]2C1 the Kd [1] was “Not Active” and the inhibition (HepG2 [2]) was “inactive”.
With Cc1c(O)c(O)cc2c1[C@H](c1cc[nH]c1)C=C1[C@@]2(C)CC[C@@]2(C)[C@@H]3C[C@](C)(C(=O)O)CC[C@]3(C)CC[C@]12C the Kd [1] was “Not Active” and the inhibition (HepG2 [2]) was “inactive”.
In the case of Cc1c(O)c(O)cc2c1CC=C1[C@@]2(C)CC[C@@]2(C)[C@@H]3C[C@](C)(C(=O)O)CC[C@]3(C)CC[C@]12C [DIHYDROCELASTROL], the Kd ([1]; read-out: Kd) is reported as 870 nM, the Activity [3] is reported as “Active” and the Activity (HepG2 [4]) is reported as 11.09%. For the same compound, the Activity (HepG2 [5]) was 0.79%, the Activity [10] was “Toxic” and the Activity (HepG2 [6]) was “Non-Toxic”. For the same compound, the Activity [7] was “Active”, the Activity [11] was “Toxic” and the inhibition (HepG2 [2]) was “Active”. The viability at 10 h, 2 µM [8] was 85%, the Activity (HepG2 [9]) was 3.12% and the Activity [12] was “Toxic”. The Activity [13] was “Toxic”.
In the case of COC(=O)[C@]1(C)CC[C@]2(C)CC[C@]3(C)C4=CCc5c(cc(OC)c(OC)c5C)[C@]4(C)CC[C@@]3(C)[C@@H]2C1, the Kd [1] is reported as “Not Active” and the inhibition (HepG2 [2]) is reported as “inactive”.
With CC1=C(O)C(=O)C=C2C1=CC=C1[C@@]2(C)CC[C@@]2(C)[C@@H]3C[C@](C)(C(=O)O)CC[C@]3(C)CC[C@]12C [CELASTROL] the Activity [3] was “Active”, the mortality at 72 h, 0.5 µM [14] was 100% and the Activity (HepG2 [4]) was 24.98%. The Activity (HepG2 [5]) was 1.75%, the Activity [10] was “Toxic” and the Activity (HepG2 [6]) was “Toxic”. For the same compound, the Activity [7] was “Active”, the Activity [11] was “Toxic” and the inhibition (HepG2 [2]) was “Active”. It also gave a viability at 10 h, 2 µM [8] of 62.9%, an Activity (HepG2 [9]) of 10.34% and a mortality at 24 h, 0.125 µM [15] of 90%.
For Cc1c(O)c(O)cc2c1[C@H](C)C=C1[C@@]2(C)CC[C@@]2(C)[C@@H]3C[C@](C)(C(=O)O)CC[C@]3(C)CC[C@]12C, the Kd [1] was “Not Active” and the inhibition (HepG2 [2]) was “inactive”.
In the case of COC(=O)[C@]1(C)CC[C@]2(C)CC[C@]3(C)C4=CC=C5C(=CC(=O)C(O)=C5C)[C@]4(C)CC[C@@]3(C)[C@@H]2C1 [PRISTIMERIN], the Kd ([1]; read-out: Kd) is reported as 960 nM and the inhibition (HepG2 [2]) is reported as “Active”.
For COc1cc2c(c(C)c1O)CC=C1[C@@]2(C)CC[C@@]2(C)[C@@H]3C[C@](C)(C(=O)O)CC[C@]3(C)CC[C@]12C, the Kd [1] was “Not Active” and the inhibition (HepG2 [2]) was “inactive”.
In the case of COC(=O)[C@]1(C)CC[C@]2(C)CC[C@]3(C)C4=CCc5c(cc(O)c(OC)c5C)[C@]4(C)CC[C@@]3(C)[C@@H]2C1, the Kd [1] is reported as “Not Active”.
In the case of COC(=O)[C@]1(C)CC[C@]2(C)CC[C@]3(C)C4=CC=C5C(=CC(=O)C(OCC(F)F)=C5C)[C@]4(C)CC[C@@]3(C)[C@@H]2C1, the Kd ([1]; read-out: Kd) is reported as 3300 nM and the inhibition (HepG2 [2]) is reported as “inactive”.
In the case of CCOC(=O)[C@]1(C)CC[C@]2(C)CC[C@]3(C)C4=CC=C5C(=CC(=O)C(O)=C5C)[C@]4(C)CC[C@@]3(C)[C@@H]2C1, the Kd ([1]; read-out: Kd) is reported as 220 nM and the inhibition (HepG2 [2]) is reported as “Active”.
With COP(=O)(OC)[C@@H]1C=C2[C@@](C)(CC[C@@]3(C)[C@@H]4C[C@](C)(C(=O)O)CC[C@]4(C)CC[C@]23C)c2cc(O)c(O)c(C)c21 the Kd [1] was “Not Active” and the inhibition (HepG2 [2]) was “inactive”.
For CC(=O)C[C@@H]1C=C2[C@@](C)(CC[C@@]3(C)[C@@H]4C[C@](C)(C(=O)O)CC[C@]4(C)CC[C@]23C)c2cc(O)c(O)c(C)c21, the Kd ([1]; read-out: Kd) was 3800 nM and the inhibition (HepG2 [2]) was “inactive”.
With COC(=O)[C@]1(C)CC[C@]2(C)CC[C@]3(C)C4=CC=C5C(=CC(=O)C(OC)=C5C)[C@]4(C)CC[C@@]3(C)[C@@H]2C1 the Kd ([1]; read-out: Kd) was 2940 nM and the inhibition (HepG2 [2]) was “inactive”.
In the case of CC1=C(O)C(=O)C=C2C1=CC=C1[C@@]2(C)CC[C@@]2(C)[C@@H]3C[C@](C)(C(=O)OC(C)C)CC[C@]3(C)CC[C@]12C, the Kd ([1]; read-out: Kd) is reported as 520 nM and the inhibition (HepG2 [2]) is reported as “Active”.
In the case of CCCNC(=O)[C@]1(C)CC[C@]2(C)CC[C@]3(C)C4=CC=C5C(=CC(=O)C(O)=C5C)[C@]4(C)CC[C@@]3(C)[C@@H]2C1, the Kd ([1]; read-out: Kd) is reported as 270 nM and the inhibition (HepG2 [2]) is reported as “Active”.
